Measured values reported in ChEMBL document CHEMBL4699476, “Structure-based drug optimization and biological evaluation of tetrahydroquinolin derivatives as selective and potent CBP bromodomain inhibitors” (Bioorg Med Chem Lett, 2020).

Legend:
[1] = test system: MV4-11; experiment: Antiproliferative activity against human MV4-11 cells at 6.25 uM incubated for 6 days relative to control; format: functional; conditions: MV4-11, 144 h, time 6 day
Procedure, shortened: (§1)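 MV4-11 AML cells exposed to test agent at 6.25 or 1.56 µM for 6 days; viability read as percent growth inhibition versus control; inhibition rates are means of at least two determinations.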

[2] = target: T1, CREB-binding protein (Homo sapiens, UniProt Q92793); experiment: Inhibition of CBP BRD (unknown origin) by TR-FRET assay
Target sequence in this assay (Q92793 whole entry): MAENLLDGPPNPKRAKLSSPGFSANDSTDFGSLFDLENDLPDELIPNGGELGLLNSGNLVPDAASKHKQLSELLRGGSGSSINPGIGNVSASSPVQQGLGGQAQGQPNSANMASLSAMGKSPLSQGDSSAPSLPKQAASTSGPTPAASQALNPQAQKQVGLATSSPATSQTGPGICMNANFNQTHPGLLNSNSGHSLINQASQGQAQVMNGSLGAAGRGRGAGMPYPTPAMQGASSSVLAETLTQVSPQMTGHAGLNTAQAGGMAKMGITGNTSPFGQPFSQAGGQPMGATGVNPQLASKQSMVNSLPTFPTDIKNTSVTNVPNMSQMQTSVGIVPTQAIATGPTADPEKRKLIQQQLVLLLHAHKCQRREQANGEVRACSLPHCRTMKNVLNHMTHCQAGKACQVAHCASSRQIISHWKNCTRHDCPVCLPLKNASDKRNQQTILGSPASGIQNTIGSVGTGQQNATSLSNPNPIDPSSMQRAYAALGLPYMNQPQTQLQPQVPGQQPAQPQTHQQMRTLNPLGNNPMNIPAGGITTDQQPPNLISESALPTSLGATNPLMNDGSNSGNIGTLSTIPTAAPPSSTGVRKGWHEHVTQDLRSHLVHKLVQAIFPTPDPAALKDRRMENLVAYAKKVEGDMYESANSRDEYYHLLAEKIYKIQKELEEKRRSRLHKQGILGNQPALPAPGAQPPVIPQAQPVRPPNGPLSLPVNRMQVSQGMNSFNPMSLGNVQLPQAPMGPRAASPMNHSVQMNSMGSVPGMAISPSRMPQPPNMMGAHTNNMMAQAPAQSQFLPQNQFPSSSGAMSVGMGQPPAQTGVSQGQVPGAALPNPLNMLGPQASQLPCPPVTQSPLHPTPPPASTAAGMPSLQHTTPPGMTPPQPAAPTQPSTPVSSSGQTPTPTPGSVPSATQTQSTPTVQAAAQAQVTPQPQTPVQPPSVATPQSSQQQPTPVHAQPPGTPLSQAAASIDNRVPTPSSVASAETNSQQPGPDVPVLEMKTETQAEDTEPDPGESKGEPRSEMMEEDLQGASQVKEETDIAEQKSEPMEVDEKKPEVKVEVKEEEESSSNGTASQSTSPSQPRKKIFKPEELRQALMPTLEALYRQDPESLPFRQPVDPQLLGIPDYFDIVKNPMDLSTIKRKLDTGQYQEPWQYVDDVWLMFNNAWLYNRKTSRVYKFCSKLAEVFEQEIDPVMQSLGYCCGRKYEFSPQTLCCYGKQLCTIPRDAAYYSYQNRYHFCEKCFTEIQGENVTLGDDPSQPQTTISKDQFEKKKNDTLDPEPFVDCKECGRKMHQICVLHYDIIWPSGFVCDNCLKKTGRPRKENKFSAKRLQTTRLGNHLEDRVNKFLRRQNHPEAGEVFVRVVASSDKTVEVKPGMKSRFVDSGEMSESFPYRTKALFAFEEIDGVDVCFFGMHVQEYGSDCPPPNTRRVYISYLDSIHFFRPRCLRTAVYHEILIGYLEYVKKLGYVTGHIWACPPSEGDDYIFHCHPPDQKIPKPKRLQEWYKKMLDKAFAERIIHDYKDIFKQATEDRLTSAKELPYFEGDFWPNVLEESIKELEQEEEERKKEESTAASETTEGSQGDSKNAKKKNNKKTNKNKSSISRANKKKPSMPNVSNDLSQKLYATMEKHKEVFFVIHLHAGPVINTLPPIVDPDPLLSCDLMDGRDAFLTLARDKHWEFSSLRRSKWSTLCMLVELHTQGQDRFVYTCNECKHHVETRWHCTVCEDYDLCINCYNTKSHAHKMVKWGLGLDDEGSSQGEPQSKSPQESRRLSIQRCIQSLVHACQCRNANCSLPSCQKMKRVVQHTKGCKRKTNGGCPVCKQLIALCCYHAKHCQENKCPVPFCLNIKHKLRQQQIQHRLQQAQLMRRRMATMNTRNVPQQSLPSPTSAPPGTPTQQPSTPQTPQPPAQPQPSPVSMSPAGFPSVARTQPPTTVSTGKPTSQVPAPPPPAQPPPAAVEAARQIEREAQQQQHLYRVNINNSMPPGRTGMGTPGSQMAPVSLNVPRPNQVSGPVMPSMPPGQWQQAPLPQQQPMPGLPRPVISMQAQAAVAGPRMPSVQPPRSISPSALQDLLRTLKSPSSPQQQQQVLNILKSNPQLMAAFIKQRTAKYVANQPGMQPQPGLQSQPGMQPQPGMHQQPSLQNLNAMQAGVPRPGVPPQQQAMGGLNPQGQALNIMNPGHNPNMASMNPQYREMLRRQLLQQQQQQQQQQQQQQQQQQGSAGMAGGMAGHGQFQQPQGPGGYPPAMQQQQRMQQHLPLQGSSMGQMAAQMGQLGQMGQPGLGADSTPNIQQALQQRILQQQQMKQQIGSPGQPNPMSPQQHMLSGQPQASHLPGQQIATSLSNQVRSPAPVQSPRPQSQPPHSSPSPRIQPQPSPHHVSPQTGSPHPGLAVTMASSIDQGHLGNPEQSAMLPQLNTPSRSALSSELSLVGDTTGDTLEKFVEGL

[3] = test system: MV4-11; experiment: Antiproliferative activity against human MV4-11 cells at 1.56 uM incubated for 6 days relative to control; format: functional; conditions: MV4-11, 144 h, time 6 day; procedure, shortened: as §1
[4] = species: Homo sapiens; experiment: Selectivity index, ratio of IC50 for BR4 BD1 (unknown origin) to IC50 for CBP BRD (unknown origin)
[5] = target: T2, Bromodomain-containing protein 4 (Homo sapiens, UniProt O60885); experiment: Inhibition of BRD4 BD2 (unknown origin) by ALPHAScreen assay
[6] = target: T2, Bromodomain-containing protein 4; experiment: Inhibition of BRD4 BD1 (unknown origin) by ALPHAScreen assay
[7] = target: T1, CREB-binding protein; experiment: Inhibition of CBP in human MV4-11 cells assessed as decrease in c-myc protein expression incubated for 12 hrs by Western blot analysis; format: cell-based; conditions: dose microM 0.25-2, time 12.0 hrs
Procedure, shortened: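 MV4-11 cells treated at 0, 0.25, 0.5, 1 and 2 µM for 12 h; c-Myc protein level assessed by Western blot.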
Target sequence in this assay (Q92793 2-2442 limits assumed): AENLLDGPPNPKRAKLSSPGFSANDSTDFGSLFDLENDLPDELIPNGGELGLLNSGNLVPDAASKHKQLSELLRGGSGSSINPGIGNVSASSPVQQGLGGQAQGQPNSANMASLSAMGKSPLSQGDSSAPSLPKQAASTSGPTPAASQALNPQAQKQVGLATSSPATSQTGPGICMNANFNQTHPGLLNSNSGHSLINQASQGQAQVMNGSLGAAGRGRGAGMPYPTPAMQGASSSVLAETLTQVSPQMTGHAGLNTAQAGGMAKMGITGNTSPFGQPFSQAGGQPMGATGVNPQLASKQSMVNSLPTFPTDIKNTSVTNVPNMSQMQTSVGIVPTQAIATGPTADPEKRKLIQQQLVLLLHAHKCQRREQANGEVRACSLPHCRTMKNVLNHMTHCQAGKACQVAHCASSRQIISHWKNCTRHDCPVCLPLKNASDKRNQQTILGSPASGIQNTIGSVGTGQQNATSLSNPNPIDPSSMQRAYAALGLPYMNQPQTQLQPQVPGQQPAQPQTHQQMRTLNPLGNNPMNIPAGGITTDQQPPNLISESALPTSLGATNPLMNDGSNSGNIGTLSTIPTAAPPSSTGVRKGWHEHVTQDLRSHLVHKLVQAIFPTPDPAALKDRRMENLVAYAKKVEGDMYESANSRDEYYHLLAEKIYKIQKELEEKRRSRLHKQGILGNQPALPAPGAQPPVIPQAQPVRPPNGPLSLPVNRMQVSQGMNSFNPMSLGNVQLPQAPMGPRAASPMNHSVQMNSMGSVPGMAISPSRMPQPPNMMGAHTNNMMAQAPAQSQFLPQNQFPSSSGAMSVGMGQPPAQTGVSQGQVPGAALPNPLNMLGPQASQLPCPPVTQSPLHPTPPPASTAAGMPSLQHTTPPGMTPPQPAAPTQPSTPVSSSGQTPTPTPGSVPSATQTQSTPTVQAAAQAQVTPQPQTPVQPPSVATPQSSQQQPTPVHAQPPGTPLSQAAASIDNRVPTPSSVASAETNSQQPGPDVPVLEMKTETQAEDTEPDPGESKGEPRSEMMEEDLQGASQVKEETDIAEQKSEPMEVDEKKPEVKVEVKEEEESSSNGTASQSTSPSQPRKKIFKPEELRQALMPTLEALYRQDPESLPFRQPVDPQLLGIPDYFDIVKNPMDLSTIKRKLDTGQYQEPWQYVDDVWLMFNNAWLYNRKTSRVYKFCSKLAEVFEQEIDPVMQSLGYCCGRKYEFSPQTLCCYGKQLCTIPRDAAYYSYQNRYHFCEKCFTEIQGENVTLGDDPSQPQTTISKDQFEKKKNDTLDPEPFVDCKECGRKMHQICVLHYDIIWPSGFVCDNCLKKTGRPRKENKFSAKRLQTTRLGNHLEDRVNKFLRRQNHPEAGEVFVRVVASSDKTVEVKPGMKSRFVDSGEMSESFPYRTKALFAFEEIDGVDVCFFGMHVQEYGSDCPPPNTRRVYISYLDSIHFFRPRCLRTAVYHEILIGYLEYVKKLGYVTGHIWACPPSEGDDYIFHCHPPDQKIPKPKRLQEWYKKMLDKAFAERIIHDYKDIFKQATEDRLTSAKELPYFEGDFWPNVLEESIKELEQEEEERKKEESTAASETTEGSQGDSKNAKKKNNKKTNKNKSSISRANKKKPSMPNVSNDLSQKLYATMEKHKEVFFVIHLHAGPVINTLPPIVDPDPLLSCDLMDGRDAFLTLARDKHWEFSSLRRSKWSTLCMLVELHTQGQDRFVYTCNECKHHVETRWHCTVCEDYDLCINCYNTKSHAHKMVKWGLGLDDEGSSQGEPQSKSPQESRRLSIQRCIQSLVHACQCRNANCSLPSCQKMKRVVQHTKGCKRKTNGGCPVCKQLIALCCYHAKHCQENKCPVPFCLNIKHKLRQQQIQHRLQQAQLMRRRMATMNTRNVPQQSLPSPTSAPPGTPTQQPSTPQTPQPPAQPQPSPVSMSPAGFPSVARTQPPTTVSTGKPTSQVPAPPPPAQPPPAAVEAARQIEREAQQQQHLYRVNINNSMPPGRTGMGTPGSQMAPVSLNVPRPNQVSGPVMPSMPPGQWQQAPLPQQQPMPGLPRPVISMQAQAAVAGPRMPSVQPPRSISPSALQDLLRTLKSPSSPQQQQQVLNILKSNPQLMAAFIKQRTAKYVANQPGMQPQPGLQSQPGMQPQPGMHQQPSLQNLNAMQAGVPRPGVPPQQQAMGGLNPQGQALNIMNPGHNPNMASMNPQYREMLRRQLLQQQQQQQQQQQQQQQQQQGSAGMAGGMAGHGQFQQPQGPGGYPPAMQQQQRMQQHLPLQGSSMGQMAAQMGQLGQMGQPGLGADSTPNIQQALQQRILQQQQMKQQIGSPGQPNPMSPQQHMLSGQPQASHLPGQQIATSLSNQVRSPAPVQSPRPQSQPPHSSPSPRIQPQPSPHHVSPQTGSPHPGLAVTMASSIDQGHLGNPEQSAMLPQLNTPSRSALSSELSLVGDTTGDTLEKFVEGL

[8] = species: Homo sapiens; experiment: Selectivity index, ratio of IC50 for BR4 BD2 (unknown origin) to IC50 for CBP BRD (unknown origin)
[9] = test system: MV4-11; experiment: Antiproliferative activity against human MV4-11 cells incubated for 6 days relative to control; format: functional, cell-based; conditions: MV4-11, 144 h
Procedure, shortened: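 MV4-11 cells treated for 6 days; IC50 derived for agents giving over 50% growth inhibition at 1.56 µM; values reported with ± error.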

[10] = target: T1, CREB-binding protein; experiment: Binding affinity to CBP BRD (unknown origin) by microscale thermophoresis assay
Target sequence in this assay (Q92793 whole entry): as the sequence (Q92793 whole entry) above

[11] = target: T1, CREB-binding protein; experiment: Inhibition of GST-tagged CBP BRD (unknown origin) incubated for 30 mins by HTRF assay
Target sequence in this assay (Q92793 whole entry): as above

| IC50 [2] | Structure (SMILES) | inhibition at 6.25 µM [1] | inhibition at 1.56 µM [3] | further results |
| --- | --- | --- | --- | --- |
| 102 nM | CNC(=O)N1CCCc2ccc(NC(=O)c3ccc(-c4ccccn4)cc3)cc21 | 79.2% | 31.9% |  |
| 19.5 nM | CNC(=O)N1CCCc2ccc(NC(=O)c3ccc(-c4cc[nH]n4)cc3)cc21 | 99.1% | 92.5% | Ratio IC50 [4]: > 400; IC50 [5]: 19000 nM; IC50 [6]: 8400 nM; inhibition [7]: Dose-dependent effect; Ratio IC50 [8]: > 400; IC50 [9]: 550 nM; Kd [10]: 25.4 nM |
| 286 nM | CNC(=O)N1CCCc2ccc(NC(=O)c3cccc(-c4cnn(S(C)(=O)=O)c4)c3)cc21 | 18% | 1.6% |  |
| 55.4 nM | CNC(=O)N1CCCc2ccc(NC(=O)c3cccc(-c4cnn(C)c4)c3)cc21 | 93.5% | 71.2% | IC50 [9]: 1040 nM |
| 195 nM | CNC(=O)N1CCCc2ccc(NC(=O)c3ccc(-c4ccccc4)cc3)cc21 | 74.3% | 19.6% |  |
| 45.7 nM | CNC(=O)N1CCCc2ccc(NC(=O)c3cccc(-c4ccn(C)n4)c3)cc21 | 99.5% | 70.5% | IC50 [9]: 980 nM |
|  | CNC(=O)N1CCCc2ccc(NC(=O)c3cccc(-c4ccccc4)c3)cc21 | 60.4% | 10.7% | IC50 [11]: 8410 nM |
| 63.3 nM | CNC(=O)N1CCCc2ccc(NC(=O)c3cccc(-c4ccncc4)c3)cc21 |  |  | IC50 [11]: 63.3 nM |
| 89.2 nM | CNC(=O)N1CCCc2ccc(NC(=O)c3ccc(-c4ccncc4)cc3)cc21 | 88.7% | 37.6% |  |
| 74.4 nM | CNC(=O)N1CCCc2ccc(NC(=O)c3ccc(-c4ccn(S(C)(=O)=O)n4)cc3)cc21 | 57.2% | 8.81% |  |
| 53.7 nM | CNC(=O)N1CCCc2ccc(NC(=O)c3ccc(-c4cccnc4)cc3)cc21 | 92.1% | 62.5% | IC50 [9]: 1160 nM |
| 76.5 nM | CNC(=O)N1CCCc2ccc(NC(=O)c3cccc(-c4cnn(C(C)=O)c4)c3)cc21 | 82% | 33.5% |  |
| 91.3 nM | CNC(=O)N1CCCc2ccc(NC(=O)c3cccc(-c4cn[nH]c4)c3)cc21 | 77.7% | 27.9% |  |
| 92.9 nM | CNC(=O)N1CCCc2ccc(NC(=O)c3cccc(-c4cc[nH]n4)c3)cc21 | 89.7% | 27.3% |  |
| 85.2 nM | CNC(=O)N1CCCc2ccc(NC(=O)c3ccc(-c4cnn(C(C)=O)c4)cc3)cc21 | 83.8% | 23.9% |  |
| 47.7 nM | CNC(=O)N1CCCc2ccc(NC(=O)c3ccc(-c4cn[nH]c4)cc3)cc21 | 98.3% | 73.5% | IC50 [9]: 870 nM |
| 40.2 nM | CNC(=O)N1CCCc2ccc(NC(=O)c3ccc(-c4ccn(C)n4)cc3)cc21 | 97% | 72.2% | IC50 [9]: 830 nM |
|  | CNC(=O)N1CCCc2ccc(NC(=O)c3ccccc3-c3ccccc3)cc21 | 1.39% | 2.83% | IC50 [11]: 213 nM |
|  | COC(=O)N1CCCc2ccc(NC(=O)C3CC=CCC3C(=O)O)cc21 (centres undefined) |  |  | IC50 [11]: 2300 nM |
| 103 nM | CNC(=O)N1CCCc2ccc(NC(=O)c3cccc(-c4ccn(S(C)(=O)=O)n4)c3)cc21 | 37% | 4.03% |  |
| 37.4 nM | CNC(=O)N1CCCc2ccc(NC(=O)c3ccc(-c4cnn(C)c4)cc3)cc21 | 94.4% | 77.3% | IC50 [9]: 730 nM |
| 52.3 nM | CNC(=O)N1CCCc2ccc(NC(=O)c3ccc(-c4ccn(C(C)=O)n4)cc3)cc21 | 91.3% | 35.8% |  |
| 93.1 nM | CNC(=O)N1CCCc2ccc(NC(=O)c3ccc(-c4cnn(S(C)(=O)=O)c4)cc3)cc21 | 40.2% | 4.5% |  |
|  | C[C@@H]1CC(=O)Nc2cccc(-c3ccc4c(c3)c(-c3cnn(C)c3)nn4C)c2N1 |  |  | IC50 [5]: 18800 nM; IC50 [6]: 12000 nM |
| 94.6 nM | CNC(=O)N1CCCc2ccc(NC(=O)c3cccc(-c4ccn(C(C)=O)n4)c3)cc21 | 87.6% | 27.6% |  |
